Hits are enriched below; roughly 3.5% of the tested compounds scored in any of these assays.
MrgX1 allo act – human MrgX1 positive allosteric modulation, primary screen. hit rate 0.63% among 310,000. B-score at 10 µM. MrgX1-HEK293, Fluo-4 calcium flux, FDSS; active compounds read high. AID 588675. Q96LB2;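 active = plate-corrected calcium response at least 3 library SD above typical, normal starting fluorescence, not activating the receptor alone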;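 note: compound read alongside a low EC10 to EC30 dose of BAM8-22 agonist; peak minus trough fluorescence over baseline measured at the second addition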
Target sequence (Q96LB2 whole entry, looked up): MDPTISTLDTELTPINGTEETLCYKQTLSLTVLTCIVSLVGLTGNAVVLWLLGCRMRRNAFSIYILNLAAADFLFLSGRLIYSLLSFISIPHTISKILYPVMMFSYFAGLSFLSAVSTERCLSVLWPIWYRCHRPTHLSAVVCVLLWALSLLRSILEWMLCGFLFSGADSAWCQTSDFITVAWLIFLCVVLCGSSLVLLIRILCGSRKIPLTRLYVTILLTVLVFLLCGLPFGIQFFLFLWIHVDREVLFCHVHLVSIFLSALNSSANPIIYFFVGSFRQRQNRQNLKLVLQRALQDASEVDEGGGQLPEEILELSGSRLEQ
MrgX1 ag – activates human MrgX1 receptor signaling; B-score at 10 µM; MrgX1-HEK293 cells, Fluo-4 calcium fluorescence, agonist mode; active compounds read high; AID 588627; hit rate 0.44% among 310,000;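 active = calcium response B-score plate-corrected fluorescence ratio at least 3 library SD, with starting fluorescence B-score inside 5 SD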
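Material – MrgX1-expressing HEK293 cells · Input – 15,000 cells seeded per well · Dosing – compound as first of three additions · Times – overnight seeding, then 1 h dark dye loading · Measured by – kinetic Fluo-4 NW fluorescence of intracellular calcium · Read-out – B-scored fluorescence response ratio · Benchmarks – positive and negative control wells on each plate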
RGS4 act – potentiators or activators of RGS4 | HEK293 M3R/inducible RGS4, carbachol calcium flux Fluo4; active compounds read low | B-score at 10 µM | hit rate 0.92% among 310,000 | AID 463111;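 active = B-score of the integrated calcium signal more than 4 SD below the library mean, with starting fluorescence not abnormally high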;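 note: negative B-score means reduced calcium response which marks RGS4 activation or potentiation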
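test system = M3R-expressing HEK293 line, RGS4 induced by doxycycline | probe or stimulus = carbachol at ECmax as muscarinic agonist stimulus | timing = dye loading 30 min 37 °C, buffer rest 30 min RT | signal = calcium dye Fluo4 fluorescence | evaluation = B score from integrated fluorescence ratio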
RGS4 inh – inhibitors of human RGS4. HEK293 M3R/RGS4 inducible, Fluo-4 calcium flux; active compounds read high; triggered by carbachol at its EC20. B-score at 10 µM. hit rate 0.45% among 310,000. AID 463165;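 active = B-score, a plate-corrected calcium signal, over three deviations above library mean, with baseline fluorescence within five deviations of library mean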;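 note: RGS4 expression induced by doxycycline in cells with stable M3 receptor; B-score is computed from the integrated fluorescence ratio over baseline after carbachol; higher B-score means a larger calcium signal and so more RGS4 inhibition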
Target sequence (P49798 whole entry, looked up): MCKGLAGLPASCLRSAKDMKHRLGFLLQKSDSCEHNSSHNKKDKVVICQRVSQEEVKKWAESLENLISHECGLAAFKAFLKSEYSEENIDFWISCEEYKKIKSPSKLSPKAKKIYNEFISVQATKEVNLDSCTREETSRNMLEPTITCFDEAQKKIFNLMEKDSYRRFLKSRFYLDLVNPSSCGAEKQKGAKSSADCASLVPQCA
MrgX1 antagonist – antagonists of human MrgX1 receptor. MRGX1-HEK293 calcium flux, Fluo-4, BAM8-22 antagonism; active compounds read low. B-score at 10 µM. hit rate 1.3% among 310,000;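 active = calcium-response B-score plate-corrected more than 3 library SD below zero, starting fluorescence within 5 deviations, no agonist response on first addition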;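 note: peak minus trough fluorescence over baseline after final BAM8-22 challenge near maximal dose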
A number is an active result; - = inactive; . = no result given.

SMILES	MrgX1 allo act	MrgX1 ag	RGS4 act	RGS4 inh	MrgX1 antagonist
O=C(CN1C(=O)/C(=C/c2c(F)cccc2Cl)Oc2ccccc21)NCc1ccco1	-	-	-	-	-6.6
Cc1cc(C)cc(N=Cc2[nH]c3ccc(Br)c(Cl)c3c2O)c1	-	39	-	-	-
Cc1cccc(C)c1N/C=C/c1onc(C)c1[N+](=O)[O-]	-	-	-	-	-
Cc1ncc(CO)c(/C=N/NC(=O)c2ccc(Br)cc2)c1O	-	-	-	8.44	-
Cc1cccc(CSc2nc3c(c(-c4cccs4)c2C#N)CN(C)CC3)c1	8.7	-	-	-	-
CC(CN1CCCCC1)C(=O)NNC(=O)C12CC3CC(CC(C3)C1)C2 (stereo not drawn)	7.64	-	-	-	-
CCCc1sc(N)nc1-c1ccc(Cl)cc1	-	-	-7.4	-	-
Cc1ccc(/C=C/C(=O)c2ccc(O)cc2)cc1	-	-	-	-	-
O=C(/C=C/c1cccnc1)c1ccc(NC(=O)c2cccc(Br)c2)cc1	7.07	-	-	-	-
CC1(C)CC2CC(C)(CN2/C=N/c2sc3c(c2C#N)CC(C)(C)NC3(C)C)C1 (stereo not drawn)	-	-	-	-	-4.53
CCC(C)[C@H]1CN=C(N)N1CCc1cccc2ccccc12 (stereo partly drawn)	-	-	-	-	-
COc1ccc(S(=O)(=O)c2c(N)n(Cc3ccco3)c3nc4ccccc4nc23)cc1	-	-	-	-	-5.51
Fc1ccc(C2CCNCC2COc2ccc3c(c2)OCO3)cc1 (stereo not drawn)	-	-	-8.8	-	-
COC(C)(C)[C@]12CC(O)(c3ccccc3)ON1[C@H]1CCCCC1N2O (stereo partly drawn)	-	-	-	-	-
Cn1c(C(=O)O)c(CC(=O)NCc2cccnc2)c2ccccc21	-	-	-	-	-
CC(NCC(=O)Nc1cc(S(=O)(=O)N2CCOCC2)ccc1Cl)c1ccc(Cl)cc1Cl (stereo not drawn)	-	-	-	-	-7.3
C/C(CCN1CCc2nc(-c3ccccc3)c(-c3ccccc3)cc2C1)=N\O[C@@H](C)c1cn([C@H](CO)Cc2ccccc2)nn1	-	-	-8.9	-	-
NC(=S)N=Nc1ccc(NN=C(N)N)cc1	-	31.1	-	-	-
CN(CCc1ccccc1)C1CCCN(S(=O)(=O)N(C)C)C1 (stereo not drawn)	-	-	-	-	-
COc1ccc(-c2noc(CCC(=O)N3CCN(Cc4ccccc4)CC3)n2)cc1	-	-	-	-	-5.32
Cc1cc(C)n2nc(SCC(=O)Nc3c(C)n(C)n(-c4ccccc4)c3=O)nc2n1	-	-	-	-	-4.58
Cc1cc(Br)ccc1OCC(=O)NC1CCCC1	-	-	-	-	-
CCCN(CCC)CCNC(=O)c1cc2c(-c3ccc(Cl)cc3)nn(C)c2s1	-	-	-7.2	-	-
CC1(C)Oc2ccc3ccc(=O)oc3c2/C(=C/NC2CCCCC2)C1=O	-	-	-7	-	-
COC(=O)C1=NN(C(=O)c2ccccc2)C(O)(c2ccc([N+](=O)[O-])cc2)C1 (stereo not drawn)	-	54	-	-	-
SMILES	MrgX1 allo act	MrgX1 ag	RGS4 act	RGS4 inh	MrgX1 antagonist
CCCn1c(CNS(=O)(=O)c2ccc(C)cc2)nc2ccccc21	-	-	-	-	-
CNc1c([N+](=O)[O-])cnn1-c1ccc(C)cc1	-	-	-	-	-
Cc1cccn2c(=O)c(C=Nc3ccc(Cl)cc3)c(NCCO)nc12	-	-	-	-	-
CCOC(=O)c1ccc(N=c2ssnc2Cl)cc1	.	.	-	-	.
COc1cccc(/C=N/n2c(N)c(S(=O)(=O)c3cccs3)c3nc4ccccc4nc32)c1OC	-	-	-	-	-
CCN(CC)CCOCCOC(=O)C1(c2ccccc2)CCCC1	-	-	-	-	-
COc1ccc(CCNC(=O)CSc2ccc(-c3cccs3)nn2)cc1OC	-	-	-	-	-
CCC(C(=O)O/N=C(\N)c1cccc(C)c1)c1ccccc1 (stereo not drawn)	-	-	-9.5	-	-
c1ccc(-n2cnc3cc(NCc4cccs4)ccc32)cc1	-	-	-	-	-
Cc1ccccc1NC(=O)Cc1nc(COC(=O)C(C)C)cs1	-	-	-	-	-
O=C(O)c1ccc(CSc2nc(-c3ccccc3)cc(C(F)(F)F)n2)cc1	-	-	-	-	-
COC(=O)c1cc(OC)c(OC)cc1NC(=O)CSc1ccccc1	-	-	-	-	-
O=[N+]([O-])c1cccc(C2CC(c3ccccc3)=NN2c2ccccc2)c1 (stereo not drawn)	-	-	-	-	-7.63
COc1ccc(Nc2nnc(SC(C(=O)Nc3ccc(OC)c(Cl)c3)c3ccccc3)s2)cc1 (stereo not drawn)	15.7	-	-	-	-
COc1ccccc1N1CCN(C(=O)C(=O)c2c[nH]c3ccccc23)CC1	-	-	-	-	-
Cc1ccc2[nH]c(C(=O)N3CCOCC3)cc2c1	-	-	-	-	-
O=C1C=C(N2CCCCCC2)C(=O)N1c1ccc(Cl)cc1	-	-	-7	-	-
Cc1ccc(OCCn2c(=O)n(C)c3ccccc32)cc1	-	-	-7.18	-	-
Cc1ccc(-c2csc(NC(=O)COC(=O)c3cccc(S(=O)(=O)N4CCOCC4)c3)n2)cc1	-	-	-	-	-4.85
COc1cc(C=C(c2nc3ccccc3s2)c2nc3ccccc3s2)ccc1O	-	-	-	-	-
O=C1CCC([N+](=O)[O-])C(c2cc3c(cc2Cl)OCO3)N1 (stereo not drawn)	-	-	-	-	-4.5
CC(C)CC(=O)Nc1ccc(C(=O)COC(=O)C2CCC2)cc1	-	-	-	-	-
CCOc1ccccc1Nc1ncccc1C(=O)O	-	-	-	-	-
CC1=NNC(=O)/C1=C\c1cn(-c2ccccc2)nc1-c1cccs1	-	-	-	-	-6.46
CC1(C)C2CC[C@]3(C)C(CC=C4[C@@H]5C[C@@](C)(CO)[C@@H](O)C[C@]56C[C@@H](OC6=O)[C@]43C)[C@@]2(C)CC[C@@H]1O (stereo partly drawn)	-	-	-	-	-
SMILES	MrgX1 allo act	MrgX1 ag	RGS4 act	RGS4 inh	MrgX1 antagonist
CC(C)(C)c1ccc(OCCCn2ccnc2)cc1	-	-	-	-	-
Cc1cc(NS(=O)(=O)c2ccc(Nc3nc(-c4sc(NC(=O)c5ccccc5)nc4C)cs3)cc2)no1	-	-	-11	-	-
CCCc1nc2ccccc2c(=O)n1NC(=O)c1c(O)c2cccc3c2n(c1=O)CCC3	-	-	-	-	-5.7
CCOC(=O)c1cc2sc(C)cc2n1CC(=O)N(CC)CC	-	-	-	-	-
CC1(c2ccc(OC(F)F)cc2)NC(=O)N(CC(=O)Nc2ccccc2)C1=O (stereo not drawn)	-	29	-	-	-
COc1cc(/C=C(\C#N)C(=O)Nc2cccc(C(=O)O)c2)ccc1OCc1ccc(F)cc1	-	-	-	-	-

Screens from PubChem BioAssay.
